Fewer inactive variants are shown than the library holds.
B1: tRNA (parent)
chain: GUUCCGUUGGCGUAAUGGUAACGCGUCUCCCUCCUAAGGAGAAGACUGCGGGUUCGAGUCCCGUACGGAACG

Variants of: B1
Experiment: yeast fitness relative to wild type (ratio to wild type); higher = fitter; tRNA-Arg(CCU), competitive growth, 37 C, YPD
How it was run: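 Genotype frequency changes were the basis for Darwinian fitness relative to wild type. The frequencies came from 100-nucleotide paired-end sequencing of gene amplicons from the start population and each end population of pooled yeast strains with tRNA-Arg(CCU) gene variants at the native locus. Competition ran in YPD at 37°C for 24 hours in six replicates, genotypes needed ≥ 100 starting reads, and estimates < 0.5 were set to 0.5.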

GUUCCGUUGGCGUAAUGGUAACCCGUCUCCCUCCUAAGGAGAAGACUGGGCAUUCGAGUCCCGUACGGAACG [G23C C49G G51C G52A] and GUUCCGUUGGCGUAAUGGUAACGAGUCUCCCUCCUAAGGAGGAGACCGCGGGUUCGAGCCCCGUACGGAACG [C24A A42G U47C U59C] cannot be ordered by yeast fitness: no more than 0.5 for the first, no more than 0.5 for the second.

Going from GUUCCGUUGGCGUAAUGGUAACCCGUCUCCCUCCUAAGGAGAAGACUGCGGGUUCGAUUCCCGUACGGAACG [G23C G58U] to GUUCCGUUGGCGUAAUGGUAACCCGUCUCCCUCCUAAGGAGAAGACUGCGGGUUCGAAUCCCGUACGGAACG [G23C G58A], the yeast fitness rises from 0.565 to 0.6.

First: GUUCCGUUGGCGUAAUGGUAACCCGUCUCCCUCCUAAGGAGAAGAUUGCGGGUUCGAGUCCCGUACAGAACG [G23C C46U G67A]
Second: GUUCCGUUGGCGUAAUGGUAACCCGUCUCCCUCCUAAGGAGAAGACUGCGGGUUCGAGUCUCGUAGGGAUCG [G23C C61U C66G A70U]
The yeast fitness of the first is higher: 0.564 for the first, 0.562 for the second.

GUUCCGUUGGCGUAAUGGUAACCCAUCUCCCUCCUAAGGAGAAGACUGCGGGUUCGAGUCUCGUACGGAACG [G23C G25A C61U] and GUUCCGUUGGCGUAAUGGUAACCCGUCUCCCUCCUAAGGAGAAGACUGCGGGUUCGAGUACCGUACGGAUCG [G23C C60A A70U] are the same in yeast fitness: 0.536 for the first, 0.536 for the second.

Going from GUUCCGUUGGCGUAAUGGUAACCCGUCUCCCUCCUAAGGAGAAGACUACGGGUUCGAGUCCCGAUCGGAACG [G23C G48A U64A A65U] to GUUCCGUUGGCGUAAUGGUAACCCGUCUCCCUCCUAAGGAAAAGACUGCGGGUUCGAGUCCCGUACGGAACG [G23C G41A], the yeast fitness rises from no more than 0.5 to 0.716.

GUUCCGUUGGCGUAAUGGUAACCCGUCUCCCUCCUAAGCAGAAGACUGCGGGUUCGAGUCCCGUACGGAUCG [G23C G39C A70U] and GUUCCGUUGGCGUAAUGGUAACGAGUCUCCCUCCUGAGGAGGGGACUACGGGUUCGAGUCCCGUACGGAACG [C24A A36G A42G A43G G48A] cannot be ordered by yeast fitness: no more than 0.5 for the first, no more than 0.5 for the second.

Compared with GUUCCGUUGGCGUAAUGGUAACCCGUCUCCCUCCUAAGGAGAAGACGGCGGGUUCGAGUCCCGUACGGAACG [G23C U47G], GUUCCGUUGGCGUAAUGGUAACGAGUCUCCCUCCUAAGGAGGAGACUGCGGGUUCGAGUCCCGUACGGAACG [C24A A42G] is lower in yeast fitness: 0.626 for the first, 0.548 for the second.

Compared with GUUCCGUUGGCGUAAUGGUAACUCGUCUCCCUCCUAAGGAGAAGACUGCGGGUUCGAGUUCCGUGCGGAACG [G23U C60U A65G], GUUCCGUUGGCGUAAUGGUAACCCAUCUCCCUCCUAAGGAGAAGACUCCGGGUUCGAGUCCCGUACGGAACG [G23C G25A G48C] is higher in yeast fitness: no more than 0.5 for the first, 0.594 for the second.

Going from GUUCCGUUGGCGUAAUGGUAACCCAUCUCCCUCCUAAGGAGAAGACUGCGGGUUCGAGUCCCGUACGGAACG [G23C G25A] to GUUCCGUUGGCGUAAUGGUAACUCGUCUCCCUCCUAAGGAGAAGACUGCGGGUUCGAGUCCCGUACGGCACG [G23U A69C], the yeast fitness falls from 0.818 to 0.695.

Compared with GUUCCGUUGGCGUAAUGGUAACCCGUCCCCCUCCUAAGGAGAAGAGUGCGGGUUCGAGUCCGGUACGGAACG [G23C U28C C46G C62G], GUUCCGUUGGCGUAAUGGUAACUCGUCUCCCUCCUAAGGAGAAGACUGCGGGUUCGAGUCCCGUACGGAACG [G23U] is higher in yeast fitness: no more than 0.5 for the first, 0.779 for the second.

Going from GUUCCGUUGGCGUAAUGGUAACCCGUCUCCCUCCUAAGGAGAAGACUGCGGGUUCGAGUCUCGUACGGAUCG [G23C C61U A70U] to GUUCCGUUGGCGUAAUGGUAACCCGCCUCCCUCCUAAGGAGAAGACUGCGGGUUCGAGUCCCGUACGGAACG [G23C U26C], the yeast fitness rises from 0.6 to 0.624.

GUUCCGUUGGCGUAAUGGUAACCCGUCUCCCUCCUAAGGAGAAGACUGAGGGUUCGAGCCCCGUACAGGACG [G23C C49A U59C G67A A69G] and GUUCCGUUGGCGUAAUGGUAACCCGUCUCCCACCUAAGGAGAAGACUGCGGGUUCGAGUCCCGUAUGGAACG [G23C U32A C66U] cannot be ordered by yeast fitness: no more than 0.5 for the first, no more than 0.5 for the second.

GUUCCGUUGGCGUAAUGGUAACCCGUCACCCUCCUAAGGAGAAGACUGCGGGUUCGAGUCCCGUGCGGAACG [G23C U28A A65G] and GUUCCGUUGGCGUAAUGGUAACCCGCCUCCCUCCUAAGGAGAAGAGUGCGGGUUUGAGUCCCGUACGGAACG [G23C U26C C46G C55U] cannot be ordered by yeast fitness: no more than 0.5 for the first, no more than 0.5 for the second.

Compared with GUUCCGUUGGCGUAAUGGUAACCCGUCUCCCUCCUAAGGAGAAGACUGCCGAUUCGAGUCCCGUACGGAACG [G23C G50C G52A], GUUCCGUUGGCGUAAUGGUAACCCGUCUCCCUCCUAAGGAGAAGACUGCGGGUCCGAGUCCCGUACGGAACG [G23C U54C] is lower in yeast fitness: 0.698 for the first, 0.502 for the second.

Going from GUUCCGUUGGCGUAAUGGUAACCCGUCUCCCUCCUAAGGACAAGACUGCGGGUUCGAGUCCCGUACGAAACG [G23C G41C G68A] to GUUCCGUUGGCGUAAUGGUAACCCGUCUCCCUCCUAAGGAGAAGACUGCGGGUUCGAGUCCCCUACGGAACG [G23C G63C], the yeast fitness rises from no more than 0.5 to 0.594.

Going from GUUCCGUUGGCGUAAUGGUAACCCGUCUCCCUCCUAAGGAGAAGACUGCGGGUUCGAGUCCCAUACGGAACG [G23C G63A] to GUUCCGUUGGCGUAAUGGUAACCCGUCUCCCUCCUAAGGAGAAGACUGCGGGUUCAAGUCCCGUACGGAACG [G23C G56A], the yeast fitness rises from 0.51 to 0.566.

GUUCCGUUGGCGUAAUGGUAACCCGUCUCCCUCCUAAGGAGAAGACUGCGGGUUCCAGUCCCGUACGGAACG [G23C G56C] and GUUCCGUUGGCGUAAUGGUAACCCGCCUCCCUCCUAGGGGGGAGACUGCGGGUUCGAGUCCCGCACGGAACG [G23C U26C A37G A40G A42G U64C] cannot be ordered by yeast fitness: no more than 0.5 for the first, no more than 0.5 for the second.

Going from GUUCCGUUGGCGUAAUGGUAACGAGUCUCCCUCCUAGGGAGAAGACUGCGGGUUCGAGUCCCGUACGGAACG [C24A A37G] to GUUCCGUUGGCGUAAUGGUAACGAGUCUCCCUCCUAUGGAGAAGACUGCGGGUUCGAGUCCCGUACGGAACG [C24A A37U], the yeast fitness rises from 0.513 to 0.579.

Compared with GUUCCGUUGGCGUAAUGGUAACGAGUCUCCCUCCUUAGGAGAAGACUGCGGGUUAGAGUCCCGUACGGAACG [C24A A36U C55A], GUUCCGUUGGCGUAAUGGUAACGAGUCUCCCUCCUAAGGUGAUGACUGCGGGUUCGAGUCGCGUACGUAACG [C24A A40U A43U C61G G68U] is higher in yeast fitness: no more than 0.5 for the first, 0.597 for the second.
